Screening data as filed in PubChem BioAssay.
Only some compounds are listed: those with a hit (about 5.5% of all), similar ones and a draw of the others.
STAT1 inh: inhibitors of IFN-gamma induced STAT1 signaling; actives 0.35% (n = 200,000); NIH 3T3 STAT1-luciferase reporter, luminescence; inhibition, % at 5.5 µM;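 active = inhibition above a set limit, the mean inhibition across all tested compounds plus 3 SD, cut at about 34% in these data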
STAT3 blocker: STAT3 signaling inhibition; inhibition, % at 5.5 µM; U3A cells, IL-6 STAT3-luciferase reporter, luminescence; host cell line lacks STAT1; actives 0.89% (n = 190,000); AID 862;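 active = inhibition above the mean inhibition across all screened compounds plus 3 SD, cut at about 44% in these data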
STAT1 act: activators of IFN-gamma induced STAT1 signaling | NIH 3T3 STAT1-luciferase reporter, luminescence; 100% = IFN-gamma alone, no compound | activation (% of control), % at 5.5 µM | actives 2.6% (n = 200,000) | AID 932;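 active = activation above the screen-wide mean activation plus 3 SD, cut at about 130% in these data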
STAT3 act: activators of IL-6 induced STAT3 signaling | U3A cells, IL-6 STAT3-luciferase reporter, luminescence; 100% = signal with IL-6 EC80 alone | activation (% of control), % at 5.6 µM | actives 0.91% (n = 190,000) | AID 871;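 active = activation above the screen-wide mean of compound activation plus 3 SD, cut at about 130% in these data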
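System – human U3A cells carrying STAT3-luciferase construct · Probe or stimulus – Interleukin-6, 33 ng/mL · Schedule – compound 1 h, then IL-6 6 h at 37 °C · Signal – luminescence from STAT3-driven luciferase reporter · Evaluation – percent of IL-6-only median luminescence · Benchmarks – IL-6-only high control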
HSV replic up: HSV replication enhancement. HSV replication augmentation in cells, fold increase. maximum fold increase. actives 0.005% (n = 220,000). AID 1956; in the data active = maximum fold increase above about 1.5; tested in PC3 cells
Cl transport mod: modulators of human KCC2 chloride dependent transport; Q9H2X9; KCC2 cells, thallium flux FluoZin-2 fluorescence; B-score of Tl+ flux slope (higher = more flux/activation; lower = inhibition) at 10 µM; actives 2.2% (n = 190,000); AID 1456;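 active = thallium flux slope and its plate-corrected score both differing from the plate sample mean at a set confidence after two filtering rounds, in either direction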;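 also: slope of fluorescence scaled to starting intensity during 10 to 20 s after thallium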
Target sequence (Q9H2X9 whole entry, looked up): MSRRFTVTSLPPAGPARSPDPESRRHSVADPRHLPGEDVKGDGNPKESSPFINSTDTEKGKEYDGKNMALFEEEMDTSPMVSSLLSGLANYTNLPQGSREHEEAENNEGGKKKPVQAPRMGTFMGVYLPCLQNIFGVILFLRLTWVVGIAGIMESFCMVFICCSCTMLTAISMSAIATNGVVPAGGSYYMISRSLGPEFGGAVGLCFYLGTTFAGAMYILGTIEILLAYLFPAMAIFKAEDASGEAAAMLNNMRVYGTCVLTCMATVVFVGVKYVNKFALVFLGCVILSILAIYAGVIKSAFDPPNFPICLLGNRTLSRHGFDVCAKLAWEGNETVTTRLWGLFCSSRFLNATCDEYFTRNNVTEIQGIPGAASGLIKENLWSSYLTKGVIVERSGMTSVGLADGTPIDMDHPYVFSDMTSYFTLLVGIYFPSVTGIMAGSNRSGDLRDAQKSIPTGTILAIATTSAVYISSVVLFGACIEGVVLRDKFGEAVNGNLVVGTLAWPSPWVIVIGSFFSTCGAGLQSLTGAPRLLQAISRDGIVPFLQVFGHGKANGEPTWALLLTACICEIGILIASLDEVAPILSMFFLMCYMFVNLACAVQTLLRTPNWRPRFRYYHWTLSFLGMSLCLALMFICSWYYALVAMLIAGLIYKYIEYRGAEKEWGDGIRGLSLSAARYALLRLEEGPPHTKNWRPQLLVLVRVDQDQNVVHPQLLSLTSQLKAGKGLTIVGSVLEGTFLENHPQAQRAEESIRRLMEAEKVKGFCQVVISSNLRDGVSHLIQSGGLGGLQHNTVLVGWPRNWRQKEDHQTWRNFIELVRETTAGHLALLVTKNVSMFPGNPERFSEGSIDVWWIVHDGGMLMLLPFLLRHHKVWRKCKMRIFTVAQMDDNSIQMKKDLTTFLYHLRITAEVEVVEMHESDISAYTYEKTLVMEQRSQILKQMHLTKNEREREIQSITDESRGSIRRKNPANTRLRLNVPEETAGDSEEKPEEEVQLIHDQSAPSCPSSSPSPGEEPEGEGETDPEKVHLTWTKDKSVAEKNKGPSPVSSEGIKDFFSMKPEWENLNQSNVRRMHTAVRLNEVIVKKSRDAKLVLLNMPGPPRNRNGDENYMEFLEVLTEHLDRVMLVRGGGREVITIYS
STAT1 act conf: STAT1 activation, confirmation assay; NIH 3T3 STAT1-luciferase reporter, IFN-gamma potentiation, luminescence; 100% = IFN-gamma EC80 alone, no compound; shares compounds with STAT1 act; actives 97% (n = 1,200); AID 1262; activation (% of control), % at 5.7 µM;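 active = activation above a set limit carried over from the earlier primary STAT1 screen, cut at about 140% in these data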
NFkB act STAT1ct: activates NF-kappaB, counter-screen to STAT1 activators | shares compounds with STAT1 act | HEK293T NF-kB luciferase reporter, TNF-alpha stimulated, luminescence; 100% = TNF-alpha with vehicle only | activation (% of control), % at 5.7 µM | actives 43% (n = 1,200) | AID 1306;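 active = activation above the mean of solvent-only control wells plus 3 SD, set per campaign, cut at about 130% in these data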;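 also: TNF-alpha given at a submaximal dose yielding about 80% of full reporter signal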
STAT3 act 2: activates human STAT3, counter-screen to STAT1 activators; shares compounds with STAT1 act; U3A cells STAT3-luciferase reporter, IL-6, luminescence; cells lack STAT1; 100 = IL-6 alone, no compound effect; activation (% of control), % at 5.7 µM; actives 46% (n = 1,200); AID 1316;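 active = activation above the solvent-only control well mean plus 3 SD, set per plate batch, cut at about 110% in these data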;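 also: higher means more STAT3 reporter activation so hits are non-selective activators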
A number is an active result; n = inactive; u = inconclusive; x = not tested or not shown.

SMILES	STAT1 inh	STAT3 blocker	STAT1 act	STAT3 act	HSV replic up	Cl transport mod	STAT1 act conf	NFkB act STAT1ct	STAT3 act 2
O=[N+]([O-])c1ccccc1OCCCn1cnc2ccccc21	n	n	169	n	n	n	188	n	n
c1ccc(-c2csc(Nc3ncccn3)n2)cc1	n	n	157	n	n	n	240	n	n
O=C(NCc1ccccn1)C(=O)C1C(=O)Nc2ccccc21 (stereo unspecified)	n	n	n	n	n	n	x	x	x
O=C(Cc1nc(=O)c2ccccc2s1)Nc1ccccc1	n	n	157	n	n	x	274	145	122
CN(C)S(=O)(=O)c1ccc(Cl)c(NC(=O)COc2ccccc2[N+](=O)[O-])c1	n	n	n	n	n	n	x	x	x
O=C(O)c1ccc(/C=N/Nc2ccc(C(F)(F)F)cn2)cc1	n	n	155	n	n	n	210	n	124
O=S(=O)(/N=C(/Nc1ccc(F)cc1F)c1ccccc1)c1ccccc1	n	n	n	n	n	n	x	x	x
Cc1ccc(NS(=O)(=O)c2cc(OCC(N)=O)c(C)cc2Cl)cc1	n	n	n	n	n	n	x	x	x
CCC/C=N/Nc1nc2ccccc2s1	n	n	163	n	n	n	225	143	127
Cc1ccc(C(=O)C(C)OC(=O)c2ccccc2[N+](=O)[O-])cc1 (stereo unspecified)	n	n	181	n	n	n	213	n	127
O=C(Nc1nc2ccccc2s1)c1ccc(N2CCCCC2)c([N+](=O)[O-])c1	n	n	166	n	n	n	197	n	n
CCCOC(=O)c1ccc(-c2ccc(C=O)o2)cc1	n	n	162	n	n	n	217	n	n
CCc1cc2c(=O)n(-c3ccccc3)cnc2s1	n	n	n	n	n	n	x	x	x
CCOC(=O)c1c(C)[nH]c(C(=O)CSc2ccccc2)c1C	n	n	154	n	n	n	234	n	n
C/C(CC(=O)NCc1ccc(F)cc1)=N\NC(N)=S	n	n	n	n	n	n	x	x	x
Cc1nnc(SCc2ccc(Cl)c(Cl)c2)s1	n	n	n	n	n	x	x	x	x
COc1ccc(C(=O)NC(=S)Nc2ccccc2F)cc1	n	n	158	n	n	n	171	134	n
Cc1cc(C)n2cc(CSc3nnnn3-c3ccccc3C)nc2n1	n	n	n	n	n	n	x	x	x
CCn1cnc2sc(-c3ccccc3)cc2c1=O	n	n	158	n	n	n	205	n	n
Cc1nn(-c2ccccc2)c(C)c1/C=N/Nc1nc2ccccc2[nH]1	n	n	204	n	n	n	289	n	n
Clc1cnc(N/N=C/c2ccco2)c(Cl)c1	n	n	159	n	n	n	151	n	n
CCCCOC(=O)Nc1ccc(C(N)=O)cc1	n	n	n	n	n	x	x	x	x
Nc1ccc(NC(=O)c2ccco2)c(Cl)c1	n	n	n	n	n	x	x	x	x
Cc1cc(/C=C2/NC(=O)N(c3ccccc3)C2=O)c(C)n1-c1cccnc1	n	n	151	n	n	n	192	n	119
O=C(NC(=S)N1CCN(Cc2ccccc2)CC1)c1cccnc1	n	n	n	n	n	n	x	x	x
SMILES	STAT1 inh	STAT3 blocker	STAT1 act	STAT3 act	HSV replic up	Cl transport mod	STAT1 act conf	NFkB act STAT1ct	STAT3 act 2
COc1ccc(-n2c(SCC(=O)Nc3ccccc3)nnc2-c2ccoc2C)cc1	n	n	n	n	n	n	x	x	x
CN1CCC(Oc2ccccc2Sc2ccccc2)CC1	n	n	n	n	n	n	x	x	x
O=C(N/N=C/c1ccsc1)c1ccccn1	n	n	n	n	n	n	x	x	x
O=C(/C=C/Nc1ccc(Nc2ccccc2)cc1)c1cccs1	n	n	162	n	n	n	166	140	n
Oc1c(C2=NCCNC(C(F)(F)F)=C2)ccc2ccccc12	n	n	199	n	n	n	222	147	114
O=C(Nc1nc(-c2nc3ccccc3s2)cs1)C1CC1	n	n	162	n	n	n	227	n	117
CN(C)S(=O)(=O)c1cccc(NC(=S)N/N=C/C2CC=CCC2)c1 (stereo unspecified)	n	n	n	n	n	n	x	x	x
O=C(N/N=C/c1ccco1)c1ccccn1	n	n	n	n	n	x	x	x	x
O=C(N/N=C/c1ccccc1F)c1csc2c1CCCC2	n	n	157	n	n	n	217	n	n
CCN1CCN(C(=O)c2ccc3c(=O)n(CCC4=CCCCC4)c(=O)[nH]c3c2)CC1	n	n	n	n	n	n	x	x	x
COc1ccc(-c2cc(-c3ccc(OC)cc3)[nH]n2)cc1	n	n	151	n	n	n	162	n	n
N#C/C(=N\Nc1ccc(Cl)cc1)C(=N)N1CCCCC1	n	n	223	n	n	n	316	149	118
CC(=O)Nc1ccc(-c2csc(Nc3ncccn3)n2)cc1	n	n	155	n	n	n	168	n	111
COc1cc(/C=C2/SC(=S)N(c3c(C)n(C)n(-c4ccccc4)c3=O)C2=O)ccc1O	n	n	n	n	u	n	x	x	x
Fc1ccc(-n2nnc(-c3ccnc4ccccc34)n2)cc1	n	x	171	x	n	n	203	139	117
COC(=O)c1cccc(NC(=O)c2cc3sccc3n2C)c1	n	n	n	n	n	n	x	x	x
CCc1nnc2sc(-c3ccc(NC(=O)c4ccco4)cc3)nn12	n	n	n	n	n	x	x	x	x
COc1ccc2oc(=N)c(C(=O)Nc3ccccc3)cc2c1	n	n	162	n	n	n	196	138	136
O=C(CCCCCn1c(=S)[nH]c2ccccc2c1=O)NCc1ccc2c(c1)OCO2	n	n	n	n	n	n	x	x	x
O=C(O)c1csc(-n2nc(-c3ccccc3)cc2C(F)(F)F)n1	n	n	n	n	n	x	x	x	x
COc1ccc2[nH]c3c(N4CC(C)OC(C)C4)ncnc3c2c1 (stereo unspecified)	n	n	n	n	n	x	x	x	x
COc1ccc(-n2c(N)c(C(=O)NCc3ccco3)sc2=S)cc1	n	n	n	n	n	n	x	x	x
Oc1ccc(NC(=S)Nc2ccccc2)cc1	n	n	n	n	n	n	x	x	x
CCOc1ccc(NC(=O)CNC(=O)c2cn(-c3ccccc3OC)c(=O)c3ccccc23)cc1	n	n	n	n	n	n	x	x	x
N#CC1=C(Nc2ccccc2)SC=C(c2ccc(F)cc2)N=C1N1CCOCC1	n	n	n	n	x	n	x	x	x
COCC(=O)Nc1nc2ccccc2s1	n	n	n	n	n	n	x	x	x
